The list is not random: actives were taken first. Their share in the collection is about 5.9%.
Pf Dd2 inh: P. falciparum Dd2 growth inhibitors, primary screen, SYBR Green fluorescence, single dose replicates | 94,000 compounds, 2.3% hits | 72 h; hits give low values | AID 1159554, 2015 | activity change, % at 10 µM; in the data active means activity change below about -80%; inconclusive means no clear call, values can overlap the other calls
IDH1 mut inh: inhibitors of IDH1 R132H reductase, primary screen, biochemical, plate reader, single point | Isocitrate dehydrogenase [NADP] cytoplasmic (Homo sapiens), O75874 | diaphorase/resazurin fluorescence, 60 min | inhibition, % at 10 µM | 70,000 compounds, 0.18% hits | AID 624101, 2012; in the data active means inhibition above about 34%; inconclusive means no clear call, values can overlap the other calls; inactive means below about 11%;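 further: 0% = DMSO and 100% = no enzyme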
Target sequence (O75874 whole entry R132H): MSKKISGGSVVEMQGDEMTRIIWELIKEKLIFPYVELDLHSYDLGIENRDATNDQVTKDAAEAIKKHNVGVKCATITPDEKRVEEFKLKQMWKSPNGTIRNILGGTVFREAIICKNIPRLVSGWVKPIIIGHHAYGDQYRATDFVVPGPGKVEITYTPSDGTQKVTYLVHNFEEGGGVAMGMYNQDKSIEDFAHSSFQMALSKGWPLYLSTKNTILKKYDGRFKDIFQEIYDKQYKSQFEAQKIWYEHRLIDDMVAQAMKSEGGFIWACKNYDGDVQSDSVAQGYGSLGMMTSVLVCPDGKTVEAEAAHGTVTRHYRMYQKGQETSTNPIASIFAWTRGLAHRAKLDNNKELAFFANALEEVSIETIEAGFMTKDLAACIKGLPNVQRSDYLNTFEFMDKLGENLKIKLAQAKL
T cruzi growth-1: T. cruzi intracellular proliferation inhibitors, primary screen, cell-based, beta-gal Tulahuen parasites, NIH3T3 host, luminescence; T. cruzi beta-gal in NIH3T3, GalScreen luminescence, 90 h; inhibition, % at 8.34 µM; 77,000 compounds, 5.9% hits;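 active means mean inhibition above about 93%, with at least 55% of replicates each passing it, limit read from the data, passing the limit was not always enough; inconclusive means only one of those two conditions holds; inactive means neither condition holds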
GASC1 inh: inhibitors of GASC-1 (KDM4C) histone demethylase, primary screen, biochemical, single concentration HTS; inhibition, % at 12.5 µM; AID 720574, 2013; 96,000 compounds, 0.15% hits; GST-KDM4C 2-372, H3K9me3 peptide, LANCE TR-FRET;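 active means mean replicate inhibition above about 25%, with at least 55% of replicates also reaching it, limit read from the data, passing the limit was not always enough; inconclusive means only one of those two conditions met; inactive means neither condition met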
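Material: GST-tagged GASC-1 (JMJD2C) catalytic fragment, aa 2-372. Input: enzyme final amount 10 nM. Medium: HEPES buffer, pH 7.5, plus ascorbate. Reagent: H3K9me3 peptide substrate, Fe(II), 2-oxoglutarate. Doses: single dose. Times: reaction 30 min RT, detection step 1 h RT. Measured by: LANCE TR-FRET. Evaluation: Fall in 671/618 emission ratio as inhibition.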
T cruzi growth-2: T. cruzi intracellular proliferation inhibitors, confirmation, cell-based, NIH3T3 host, beta-gal parasite, luminescence, cherry-pick | shares compounds with T cruzi growth-1 | T. cruzi beta-gal in NIH3T3, GalScreen luminescence, 90 h | inhibition, % at 8.35 µM | 5,600 compounds, 72% hits | AID 651739, 2012;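 active means mean replicate inhibition above about 95% and at least 55% of replicates individually reaching it, limit read from the data; inconclusive means only one of the two criteria is met; inactive means neither criterion is met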
T cruzi growth-3: inhibitors of intracellular T. cruzi replication, confirmation, NIH3T3 host cells, beta-gal parasites, cherry-pick, set 2; shares compounds with T cruzi growth-1; T. cruzi beta-gal in NIH3T3, GalScreen luminescence, 90 h; inhibition, % at 2.09 µM; 5,600 compounds, 21% hits; AID 651740, 2012;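 active means mean inhibition above about 95%, with at least 55% of replicates also reaching it, limit read from the data; inconclusive means meets just one of the two conditions; inactive means meets neither condition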;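 further: plate controls were neutral control median for no effect and positive control median for full effect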
NIH3T3 tox: cytotoxicity in mouse NIH/3T3 fibroblasts, confirmation, cytotoxicity control for T. cruzi proliferation inhibitor project, cell-based, cherry-pick, single point | shares compounds with T cruzi growth-1 | 5,600 compounds, 14% hits | NIH/3T3 viability, CellTiter-Glo ATP luminescence, 90 h | cytotoxicity (signal decrease), % at 8.35 µM | AID 651742, 2012;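 active means mean signal decrease across replicates above about 35% based on untreated-well scatter, with enough replicates individually passing, limit read from the data; inconclusive means no rule stated though some were filed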;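 further: 0% = median of neutral control wells and 100% = median of positive control wells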
3T3 cytotox 2: NIH/3T3 fibroblast cytotoxicity, confirmation, cytotoxicity control, cell-based, cherry-pick, single point, set 2 | shares compounds with T cruzi growth-1 | NIH/3T3 viability, CellTiter-Glo ATP luminescence, 90 h | inhibition, % at 24.9 µM | 5,600 compounds, 56% hits | AID 651744, 2012;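 active means mean loss of cell viability signal at or above a set limit, and enough replicates individually reaching it; inconclusive means meets only the mean limit or only the replicate share; inactive means meets neither condition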;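 further: 0% = median of neutral control wells and 100% = median of positive control wells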
* hit, by the source's call.

`COC(=O)c1ccccc1NC(=O)COc1c(Cl)cc(Cl)c2ccccc12` gave IDH1 mut inh -0.1.
For CO[C@H](CN(C)C(=O)C1CCOCC1)[C@H](C)CN([C@@H](C)CO)S(=O)(=O)c1ccccc1 the results were Pf Dd2 inh 15.7, IDH1 mut inh 0.3, T cruzi growth-1 18.9 and GASC1 inh 1.9.
For C[C@H](CO)N1C[C@H](C)[C@@H](CN(C)Cc2ccc(Cl)c(Cl)c2)Oc2ccc(NC(=O)Nc3cccc4ccccc34)cc2CC1=O the results were Pf Dd2 inh -21.8, IDH1 mut inh 0.3, T cruzi growth-1 64.4 and GASC1 inh -0.4.
For O=C(C[C@@H]1CC[C@@H]2[C@H](COC[C@H](O)CN2C(=O)Nc2ccc(Cl)cc2)O1)NCCc1ccncc1 the results were Pf Dd2 inh 18.1, T cruzi growth-1 98.7*, GASC1 inh -0.6, T cruzi growth-2 99.2*, T cruzi growth-3 80.4, NIH3T3 tox 9.6 and 3T3 cytotox 2 -3.1.
`Cc1ccccc1S(=O)(=O)N(C)C[C@@H]1OCc2cnnn2CCCC(=O)N([C@@H](C)CO)C[C@@H]1C` gave Pf Dd2 inh 26.9, T cruzi growth-1 inconclusive, GASC1 inh 0.2, T cruzi growth-2 67.9, T cruzi growth-3 47.6, NIH3T3 tox -3.0 and 3T3 cytotox 2 14.8.
N#C[C@H]1[C@@H](c2ccccc2/C=C/c2ccccc2)[C@@H](CO)N1S(=O)(=O)c1ccccc1 was read as Pf Dd2 inh -12.0 and GASC1 inh -0.4.
Screening COc1cccc(-c2ccc3c(c2)O[C@H](CN(C)Cc2ccncc2)[C@@H](C)CN([C@@H](C)CO)S3(=O)=O)c1 returned Pf Dd2 inh 16.0, IDH1 mut inh 18.5 and GASC1 inh 1.7.
Cc1nnc(SCC(=O)Nc2ccc(Br)cc2)n1-c1ccccc1 was read as IDH1 mut inh -0.5.
Screening C[C@H]1CN([C@@H](C)CO)C(=O)c2cccc(NC(=O)c3ccncc3)c2O[C@@H]1CN(C)S(=O)(=O)c1cccs1 returned Pf Dd2 inh 23.1, IDH1 mut inh 0.5, T cruzi growth-1 -130.5 and GASC1 inh -1.6.
COc1ccc(S(=O)(=O)N2CCCCN3[C@H](CO)[C@@H](c4ccc(-c5cccnc5)cc4)[C@@H]3C2)cc1 was read as Pf Dd2 inh -16.0, T cruzi growth-1 109.3*, GASC1 inh -1.9, T cruzi growth-2 inconclusive, T cruzi growth-3 40.6, NIH3T3 tox 16.6 and 3T3 cytotox 2 36.6*.
`CCC(=O)N1CCCCN2[C@H](CO)[C@H](c3ccc(-c4cccc(C(=O)N(C)C)c4)cc3)[C@H]2C1` gave Pf Dd2 inh 18.4, T cruzi growth-1 101.2*, GASC1 inh 0.4, T cruzi growth-2 76.8, T cruzi growth-3 16.5, NIH3T3 tox -11.1 and 3T3 cytotox 2 18.6.
`COCCN(C[C@@H]1N[C@@H](CO)[C@@H]1c1ccc(-c2cccc(F)c2)cc1)C(C)=O` gave Pf Dd2 inh 1.7, T cruzi growth-1 104.6*, GASC1 inh 1.8, T cruzi growth-2 101.5*, T cruzi growth-3 38.8, NIH3T3 tox -22.0 and 3T3 cytotox 2 13.8.
`CCC(=O)Nc1ccc2c(c1)OC[C@H](C)N(Cc1cccc(F)c1)C[C@@H](C)[C@@H](OC)CN(C)C2=O` gave Pf Dd2 inh -22.2, IDH1 mut inh 0.1, T cruzi growth-1 36.5 and GASC1 inh -0.2.
For O=C(Nc1ccc(F)cc1)N1CCCCN2[C@H](CO)[C@H](c3ccc(-c4cccc(F)c4)cc3)[C@@H]2C1 the results were Pf Dd2 inh -3.1, T cruzi growth-1 117.8*, GASC1 inh -3.4, T cruzi growth-2 108.2*, T cruzi growth-3 85.1, NIH3T3 tox 16.7 and 3T3 cytotox 2 71.8*.
For COc1ccc(NC(=O)Nc2ccc3c(c2)C(=O)N([C@@H](C)CO)C[C@@H](C)[C@H](CN(C)S(=O)(=O)c2ccc(C)cc2)OCCCC[C@H](C)O3)cc1 the results were Pf Dd2 inh -74.5, T cruzi growth-1 -4.9 and GASC1 inh 1.3.
Screening C[C@@H]1CN([C@H](C)CO)C(=O)c2cc(NS(C)(=O)=O)ccc2O[C@@H](C)CCCCO[C@@H]1CN(C)C(=O)CCCN(C)C returned Pf Dd2 inh 23.1, T cruzi growth-1 99.5*, GASC1 inh 0.8, T cruzi growth-2 54.4, T cruzi growth-3 -0.2, NIH3T3 tox 17.7 and 3T3 cytotox 2 -1.6.
Screening CN1C(=O)c2cc(NC(=O)C3CC3)ccc2OC[C@@H]2O[C@@H](CC(=O)NCCN3CCCC3)CC[C@H]21 returned Pf Dd2 inh -18.1, T cruzi growth-1 27.7 and GASC1 inh 0.5.
Cc1ccc(S(=O)(=O)N(C)C[C@@H]2Oc3ccc(NC(=O)Cc4ccccc4)cc3CC(=O)N([C@@H](C)CO)C[C@@H]2C)cc1 was read as Pf Dd2 inh -22.9, IDH1 mut inh 3.7, T cruzi growth-1 44.3 and GASC1 inh -2.8.
For COc1ccc(S(=O)(=O)Nc2ccc3c(c2)C(=O)N([C@@H](C)CO)C[C@H](C)[C@@H](CN(C)S(=O)(=O)c2ccc(OC)cc2)OCCCC[C@@H](C)O3)cc1 the results were Pf Dd2 inh -63.5, IDH1 mut inh 4.0, T cruzi growth-1 inconclusive, GASC1 inh -0.3, T cruzi growth-2 110.9*, T cruzi growth-3 52.9, NIH3T3 tox -33.0 and 3T3 cytotox 2 -1.7.
`N#C[C@H]1[C@H](c2ccc(C#Cc3cccc(F)c3)cc2)[C@@H](CO)N1C(=O)C1CCCC1` gave Pf Dd2 inh -38.6, T cruzi growth-1 98.8*, GASC1 inh -0.4, T cruzi growth-2 94.4, T cruzi growth-3 101.7*, NIH3T3 tox 4.9 and 3T3 cytotox 2 96.0*.
`C[C@@H]1CN([C@@H](C)CO)C(=O)c2cc(C3=CCCCC3)cnc2O[C@H]1CN(C)C(=O)Cc1ccccc1` gave Pf Dd2 inh -3.6, IDH1 mut inh 0.5, T cruzi growth-1 inconclusive, GASC1 inh 2.1, T cruzi growth-2 75.3, T cruzi growth-3 54.9, NIH3T3 tox 32.2 and 3T3 cytotox 2 64.4*.
